Results on 7 molecules are retold here after ChEMBL document CHEMBL4219066, “Identification and Mitigation of Reactive Metabolites of 2-Aminoimidazole-Containing Microsomal Prostaglandin E Synthase-1 Inhibitors Terminated Due to Clinical Drug-Induced Liver Injury” (J Med Chem, 2018).

A short description of data set [1]: Drug metabolism in rat hepatocytes assessed as metabolite M2 formation at 2 uM after 4 hrs by LC-MS/MS analysis. In kind it is ADME, cell-based, Hepatocyte.
Data set [2] can be described thus: Drug metabolism in human hepatocytes assessed as metabolite M2 formation at 2 uM after 4 hrs by LC-MS/MS analysis. Format: ADME, cell-based, Hepatocyte.
Data set [3] is described as follows: Drug metabolism in rat hepatocytes assessed as 2-chloro-5-(pivalamidomethyl)benzoic acid formation at 2 uM after 4 hrs by LC-MS/MS analysis. Format: ADME, cell-based, Hepatocyte.
Data set [4] in a line: Drug metabolism in human hepatocytes assessed as 2-(2-chloro-5-((3-hydroxy-2,2-dimethylpropanamido)methyl)benzamido)-N-phenyl-1H-imidazole-4-carboxamide formation at 2 uM after 4 hrs by LC-MS/MS analysis. In kind it is ADME, cell-based, Hepatocyte.
The nature of data set [5]: Drug metabolism in rat hepatocytes assessed as 2-(2-chloro-5-((3-hydroxy-2,2-dimethylpropanamido)methyl)benzamido)-N-phenyl-1H-imidazole-4-carboxamide at 2 uM after 4 hrs by LC-MS/MS analysis. In kind it is ADME, cell-based, Hepatocyte.
Data set [6] can be described thus: Drug metabolism in human hepatocytes assessed as 2-(2-chloro-5-(pivalamidomethyl)benzamido)-1H-imidazole-4-carboxylic acid formation at 2 uM after 4 hrs by LC-MS/MS analysis. Format: ADME, cell-based, Hepatocyte.
The nature of data set [7]: Drug metabolism in human hepatocytes assessed as 2-chloro-5-(pivalamidomethyl)benzoic acid formation at 2 uM after 4 hrs by LC-MS/MS analysis. Format: ADME, cell-based, Hepatocyte.
Data set [8] in a line: Drug metabolism in rat hepatocytes assessed as 2-(2-chloro-5-(pivalamidomethyl)benzamido)-1H-imidazole-4-carboxylic acid formation at 2 uM after 4 hrs by LC-MS/MS analysis. Format: ADME, cell-based, Hepatocyte.
The nature of data set [9]: Drug metabolism in human hepatocytes assessed as metabolite formation at 2 uM after 4 hrs by LC-MS/MS analysis. Format: ADME, cell-based, Hepatocyte.
Data set [10] can be described thus: Drug metabolism in rat hepatocytes assessed as metabolite formation at 2 uM after 4 hrs by LC-MS/MS analysis. Format: ADME, cell-based, Hepatocyte.
A short description of data set [11]: Drug metabolism in rat hepatocytes assessed as 2-chloro-N-(4,5-dimethyl-1H-imidazol-2-yl)-5-((3-hydroxy-2,2-dimethylpropanamido)methyl)benzamide formation at 2 uM after 4 hrs by LC-MS/MS analysis. Format: ADME, cell-based, Hepatocyte.
A short description of data set [12]: Drug metabolism in human hepatocytes assessed as 2-chloro-N-(4,5-dimethyl-1H-imidazol-2-yl)-5-((3-hydroxy-2,2-dimethylpropanamido)methyl)benzamide formation at 2 uM after 4 hrs by LC-MS/MS analysis. Format: ADME, cell-based, Hepatocyte.
Data set [13] can be described thus: Drug metabolism in human hepatocytes assessed as 2-chloro-N-(4-(hydroxymethyl)-5-methyl-1H-imidazol-2-yl)-5-(pivalamidomethyl)benzamide formation at 2 uM after 4 hrs by LC-MS/MS analysis. In kind it is ADME, cell-based, Hepatocyte.
Data set [14] can be described thus: Drug metabolism in rat hepatocytes assessed as N-carbamimidoyl-2-chloro-5-(pivalamidomethyl)benzamide formation at 2 uM after 4 hrs by LC-MS/MS analysis. Format: ADME, cell-based, Hepatocyte.
The nature of data set [15]: Drug metabolism in human hepatocytes assessed as N-carbamimidoyl-2-chloro-5-(pivalamidomethyl)benzamide formation at 2 uM after 4 hrs by LC-MS/MS analysis. Format: ADME, cell-based, Hepatocyte.
The nature of data set [16]: Drug metabolism in rat hepatocytes assessed as 2-chloro-N-(4-(hydroxymethyl)-5-methyl-1H-imidazol-2-yl)-5-(pivalamidomethyl)benzamide formation at 2 uM after 4 hrs by LC-MS/MS analysis. In kind it is ADME, cell-based, Hepatocyte.
Data set [17] is described as follows: Drug level in human hepatocytes treated with 2-Chloro-N-(4-cyano-1H-imidazol-2-yl)-5-(pivalamidomethyl)benzamide at 2 uM after 4 hrs by LC-MS/MS analysis. Format: ADME, cell-based, Hepatocyte.
Data set [18] can be described thus: Drug level in rat hepatocytes treated with 2-Chloro-N-(4-cyano-1H-imidazol-2-yl)-5-(pivalamidomethyl)benzamide at 2 uM after 4 hrs by LC-MS/MS analysis. Format: ADME, cell-based, Hepatocyte.
A short description of data set [19]: Drug metabolism in human hepatocytes assessed as 2-chloro-N-(4-cyano-1H-imidazol-2-yl)-5-((3-hydroxy-2,2-dimethylpropanamido)methyl)benzamide formation at 2 uM after 4 hrs by LC-MS/MS analysis. In kind it is ADME, cell-based, Hepatocyte.
The nature of data set [20]: Drug metabolism in rat hepatocytes assessed as 2-chloro-N-(4-cyano-1H-imidazol-2-yl)-5-((3-hydroxy-2,2-dimethylpropanamido)methyl)benzamide formation at 2 uM after 4 hrs by LC-MS/MS analysis. Format: ADME, cell-based, Hepatocyte.
The nature of data set [21]: Drug level in rat hepatocytes treated with 2-Chloro-N-(4-(hydroxymethyl)-1H-imidazol-2-yl)-5-(pivalamidomethyl)benzamide at 2 uM after 4 hrs by LC-MS/MS analysis. In kind it is ADME, cell-based, Hepatocyte.
The nature of data set [22]: Drug level in human hepatocytes treated with 2-Chloro-N-(4-(hydroxymethyl)-1H-imidazol-2-yl)-5-(pivalamidomethyl)benzamide at 2 uM after 4 hrs by LC-MS/MS analysis. In kind it is ADME, cell-based, Hepatocyte.
Data set [23] is described as follows: Drug level in human hepatocytes treated with 2-(2-Chloro-5-(pivalamidomethyl)benzamido)-N-phenyl-1Himidazole-4-carboxamide at 2 uM after 4 hrs by LC-MS/MS analysis. Format: ADME, cell-based, Hepatocyte.
The nature of data set [24]: Drug level in rat hepatocytes treated with 2-(2-Chloro-5-(pivalamidomethyl)benzamido)-N-phenyl-1Himidazole-4-carboxamide at 2 uM after 4 hrs by LC-MS/MS analysis. Format: ADME, cell-based, Hepatocyte.
The nature of data set [25]: Drug level in human liver microsomes treated with 2 -Chloro-N-(4,5-dimethyl-1H-imidazol-2-yl)-5-(pivalamidomethyl)benzamide at 2 uM after 0.5 hrs in presence of 1:1 ratio of unlabeled GSH and [glycine 13C2,15N]-labelled GSH by HPLC-MS analysis. In kind it is ADME, microsome. In a few lines: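 Glutathione-trapping incubation in human liver microsomes fortified with GSH to capture reactive intermediates. Metabolites and GSH adducts were identified by MS.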

For the molecule `CC(C)(C)C(=O)NCc1ccc(Cl)c(C(=O)Nc2nc(C(=O)Nc3ccccc3)c[nH]2)c1`, the Drug metabolism entry in [1], in data set [2], in data set [3], in data set [4], in data set [5] and in [6] was “Metabolite_Detected” in each case. The Drug metabolism entry in [7] and in data set [8] was “Metabolite_Detected” in each case.
As to `CC(C)(C)C(=O)NCc1ccc(Cl)c(C(=O)Nc2nc(C(N)=O)c[nH]2)c1`, the Drug metabolism entry in data set [9] and in data set [10] was “Metabolite_Notdetected” throughout.
Consider `Cc1nc(NC(=O)c2cc(CNC(=O)C(C)(C)C)ccc2Cl)[nH]c1C`, for which the Drug metabolism result in data set [11], in data set [12], in data set [13], in [14], in [15] and in [16] was “Metabolite_Detected” in each case.
Consider `CC(C)(CO)C(=O)NCc1ccc(Cl)c(C(=O)Nc2nc(C#N)c[nH]2)c1`, for which the Drug metabolism entry in [17] and in [18] was “Metabolite_Detected” in each case.
With `CC(C)(C)C(=O)NCc1ccc(Cl)c(C(=O)Nc2nc(C#N)c[nH]2)c1`, the Drug metabolism entry in data set [19] and in [20] was “Metabolite_Detected” throughout.
Turning to `CC(C)(C)C(=O)NCc1ccc(Cl)c(C(=O)Nc2nc(C(=O)O)c[nH]2)c1`, the Drug metabolism entry in data set [21], in data set [22], in [23] and in data set [24] was “Metabolite_Detected” in each case.
For `Cc1[nH]c(NC(=O)c2cc(CNC(=O)C(C)(C)C)ccc2Cl)nc1CSC[C@H](NC(=O)CC[C@H](N)C(=O)O)C(=O)NCC(=O)O`, in data set [25], the Drug metabolism entry is “Metabolite_Detected”.
